≈ marks a conversion by molar mass, not a printed value.
How the values were obtained:
[1] = test system: Mycobacterium tuberculosis; experiment: Antitubercular activity against Mycobacterium tuberculosis H37Rv after 4 days by MABA method; assay type: functional; details: 96 h
Procedure, shortened: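 Aerobic culture of H37Rv in microplate Alamar blue assay. MIC90 taken as the minimum concentration giving 90% growth inhibition. Each value is the mean of at least two independent determinations. Most compounds were tested as RS,SR diastereomer mixtures; a few were tested only as the pure R,S enantiomer.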

[2] = target: Voltage-gated inwardly rectifying potassium channel KCNH2 (Homo sapiens, UniProt Q12809); experiment: Inhibition of human ERG
Voltage-gated inwardly rectifying potassium channel KCNH2, sequence (Q12809 whole entry): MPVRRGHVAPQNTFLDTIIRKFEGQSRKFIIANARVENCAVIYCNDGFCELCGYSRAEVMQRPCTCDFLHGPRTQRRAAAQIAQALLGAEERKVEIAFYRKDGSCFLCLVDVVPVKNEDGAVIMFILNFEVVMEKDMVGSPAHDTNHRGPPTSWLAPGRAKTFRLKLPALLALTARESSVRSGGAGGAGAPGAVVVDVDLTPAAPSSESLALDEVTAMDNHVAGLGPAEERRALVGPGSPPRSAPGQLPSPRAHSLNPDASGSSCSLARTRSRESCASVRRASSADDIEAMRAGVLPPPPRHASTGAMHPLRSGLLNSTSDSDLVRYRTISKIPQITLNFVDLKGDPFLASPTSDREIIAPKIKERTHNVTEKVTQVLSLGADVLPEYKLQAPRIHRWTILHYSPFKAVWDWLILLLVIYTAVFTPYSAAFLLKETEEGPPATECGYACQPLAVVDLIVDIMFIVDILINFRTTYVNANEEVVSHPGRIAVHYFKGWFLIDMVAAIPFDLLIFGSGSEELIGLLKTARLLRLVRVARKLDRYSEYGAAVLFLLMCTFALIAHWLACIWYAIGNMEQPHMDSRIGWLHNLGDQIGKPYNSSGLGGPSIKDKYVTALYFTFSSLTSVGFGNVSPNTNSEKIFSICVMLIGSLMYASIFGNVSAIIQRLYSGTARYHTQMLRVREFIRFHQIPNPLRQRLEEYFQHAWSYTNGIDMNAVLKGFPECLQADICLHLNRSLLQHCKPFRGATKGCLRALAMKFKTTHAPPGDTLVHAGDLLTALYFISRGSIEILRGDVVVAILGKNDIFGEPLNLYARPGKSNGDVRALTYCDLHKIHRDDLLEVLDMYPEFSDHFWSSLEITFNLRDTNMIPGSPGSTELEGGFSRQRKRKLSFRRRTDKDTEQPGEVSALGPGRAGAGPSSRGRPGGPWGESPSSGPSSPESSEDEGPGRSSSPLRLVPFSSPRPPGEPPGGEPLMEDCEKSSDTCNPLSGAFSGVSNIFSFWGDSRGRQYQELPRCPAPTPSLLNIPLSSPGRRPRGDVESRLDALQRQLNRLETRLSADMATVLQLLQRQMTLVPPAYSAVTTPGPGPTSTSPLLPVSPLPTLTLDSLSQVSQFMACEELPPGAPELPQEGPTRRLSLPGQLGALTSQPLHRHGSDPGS

Row | Compound | MIC90 [1] [µg/mL] | IC50 [2] [µM]
1 | COc1nc2ccc(Cl)cc2cc1C(c1ccccc1)C(O)(CCN(C)C)c1cccc2ccccc12 (stereo not given) | 0.71 (≈ 1.39 µM) | 6.9
2 | COc1cccc(C(c2cc3cc(C#N)ccc3nc2OC)C(O)(CCN(C)C)c2cccc(F)c2)c1F (stereo not given) | 0.18 (≈ 0.348 µM) | –
3 | COc1cccc(C(c2cc3cc(N4CC5(COC5)C4)ccc3nc2OC)C(O)(CCN(C)C)c2cccc(OC(F)(F)F)c2)c1OC (stereo not given) | 0.75 (≈ 1.12 µM) | –
4 | COc1nc2ccc(C(=O)N(C)C)cc2cc1C(c1ccccc1)C(O)(CCN(C)C)c1cccc2ccccc12 (stereo not given) | 2.2 (≈ 4.02 µM) | 6.3
5 | COc1nc2ccc(CC(C)=O)cc2cc1C(c1ccccc1)C(O)(CCN(C)C)c1cccc2ccccc12 (stereo not given) | > 7 | 10
6 | COc1cccc([C@H](c2cc3cc(N(C)S(=O)(=O)N(C)C)ccc3nc2OC)[C@@](O)(CCN(C)C)c2cccc(F)c2)c1OC | 1.13 (≈ 1.76 µM) | –
7 | COc1nc2ccc(Br)cc2cc1C(c1cccc(F)c1)C(O)(CCN(C)C)c1cccc(OC(F)(F)F)c1 (stereo not given) | 0.25 (≈ 0.412 µM) | –
8 | COc1nc2ccc(N3CC4(COC4)C3)cc2cc1[C@@H](c1ccccc1)[C@@](O)(CCN(C)C)c1cccc2ccccc12 | 0.71 (≈ 1.24 µM) | –
9 | COc1cccc([C@@H](c2cc3cc(N4CC[S+]([O-])CC4)ccc3nc2OC)[C@@](O)(CCN(C)C)c2cccc(F)c2)c1F | > 5 | –
10 | CCc1ccc2nc(OC)c(C(c3ccccc3)C(O)(CCN(C)C)c3cccc4ccccc34)cc2c1 (stereo not given) | 0.23 (≈ 0.456 µM) | –
11 | COc1cccc([C@@H](c2cc3cc(N4CC5(COC5)C4)ccc3nc2OC)[C@@](O)(CCN(C)C)c2cccc(C)c2)c1F | 1.1 (≈ 1.88 µM) | –
12 | CC#Cc1ccc2nc(OC)c(C(c3ccccc3)C(O)(CCN(C)C)c3cccc4ccccc34)cc2c1 (stereo not given) | 6.1 (≈ 11.9 µM) | 7.9
13 | COc1nc2ccccc2cc1C(c1ccccc1)C(O)(CCN(C)C)c1cccc2ccccc12 (stereo not given) | 1.9 (≈ 3.99 µM) | 1.6
14 | COc1nc2ccc(C3CC3)cc2cc1C(c1ccccc1)C(O)(CCN(C)C)c1cccc2ccccc12 (stereo not given) | 0.13 (≈ 0.252 µM) | –
15 | COc1cccc(C(c2cc3cc(Br)ccc3nc2OC)C(O)(CCN(C)C)c2cccc(OC)c2OC)c1OC (stereo not given) | 0.2 (≈ 0.32 µM) | –
16 | COc1cccc([C@@H](c2cc3cc(N4CCSCC4)ccc3nc2OC)[C@@](O)(CCN(C)C)c2cccc(F)c2)c1F | 0.19 (≈ 0.32 µM) | –
17 | COc1cccc([C@@H](c2cc3cc(N4CC5(COC5)C4)ccc3nc2OC)[C@@](O)(CCN(C)C)c2cccc(Cl)c2)c1F | 0.31 (≈ 0.511 µM) | –
18 | COc1cccc([C@](O)(CCN(C)C)[C@H](c2cc3cc(N4CC5(COC5)C4)ccc3nc2OC)c2cccc(OC)c2F)c1 | 0.87 (≈ 1.45 µM) | –
19 | COc1cccc([C@H](c2cc3cc(N4CCSCC4)ccc3nc2OC)[C@@](O)(CCN(C)C)c2cccc(F)c2)c1OC | 0.28 (≈ 0.462 µM) | –
20 | COc1cccc([C@H](c2cc3cc(N4CC[S+]([O-])CC4)ccc3nc2OC)[C@@](O)(CCN(C)C)c2cccc(F)c2)c1OC | 4.8 (≈ 7.72 µM) | –
21 | COc1nc2ccc(N3CCOCC3)cc2cc1C(c1cccc(F)c1)C(O)(CCN(C)C)c1cccc(OC(F)(F)F)c1 (stereo not given) | 0.85 (≈ 1.39 µM) | –
22 | C#Cc1ccc2nc(OC)c(C(c3ccccc3)C(O)(CCN(C)C)c3cccc(F)c3)cc2c1 (stereo not given) | 0.36 (≈ 0.768 µM) | –
23 | COc1cccc(C(c2cc3cc(OC(F)(F)F)ccc3nc2OC)C(O)(CCN(C)C)c2cccc(OC(F)(F)F)c2)c1F (stereo not given) | 1.1 (≈ 1.71 µM) | –
24 | COc1cccc(C(O)(CCN(C)C)C(c2cc3cc(Br)ccc3nc2OC)c2cccc(OC)c2F)c1 (stereo not given) | 0.1 (≈ 0.171 µM) | –
25 | COc1cccc(C(c2cc3cc(C#N)ccc3nc2OC)C(O)(CCN(C)C)c2cccc(F)c2)c1OC (stereo not given) | 0.17 (≈ 0.321 µM) | –

Row | Compound | MIC90 [1] [µg/mL] | IC50 [2] [µM]
26 | COc1cccc(C(c2cc3cc(C#N)ccc3nc2OC)C(O)(CCN(C)C)c2cccc(OC(F)(F)F)c2)c1F (stereo not given) | 0.26 (≈ 0.446 µM) | –
27 | COc1nc2ccc(CN(C)C)cc2cc1C(c1ccccc1)C(O)(CCN(C)C)c1cccc2ccccc12 (stereo not given) | 3.7 (≈ 6.93 µM) | 4.8
28 | COc1cccc(C(c2cc3cc(N4CCOCC4)ccc3nc2OC)C(O)(CCN(C)C)c2cccc(OC)c2OC)c1OC (stereo not given) | 2.5 (≈ 3.96 µM) | –
29 | COc1cccc(C(c2cc3cc(C#N)ccc3nc2OC)C(O)(CCN(C)C)c2cccc(C)c2)c1F (stereo not given) | 0.09 (≈ 0.175 µM) | –
30 | COc1cccc(C(c2cc3cc(C#N)ccc3nc2OC)C(O)(CCN(C)C)c2cccc(OC(F)(F)F)c2)c1OC (stereo not given) | 0.21 (≈ 0.353 µM) | –
31 | COc1cccc(C(c2cc3cc(Br)ccc3nc2OC)C(O)(CCN(C)C)c2cccc(F)c2)c1F (stereo not given) | 0.1 (≈ 0.175 µM) | –
32 | COc1nc2ccc(N)cc2cc1C(c1ccccc1)C(O)(CCN(C)C)c1cccc2ccccc12 (stereo not given) | 1.9 (≈ 3.86 µM) | –
33 | COc1nc2ccc(N(C)S(=O)(=O)N(C)C)cc2cc1[C@@H](c1ccccc1)[C@@](O)(CCN(C)C)c1cccc(F)c1 | 5 (≈ 8.61 µM) | –
34 | COc1nc2ccc(CO)cc2cc1C(c1ccccc1)C(O)(CCN(C)C)c1cccc2ccccc12 (stereo not given) | 1.6 (≈ 3.16 µM) | 10
35 | COc1cccc(C(c2cc3cc(N4CCCCC4)ccc3nc2OC)C(O)(CCN(C)C)c2cccc(OC(F)(F)F)c2)c1F (stereo not given) | 2.3 (≈ 3.58 µM) | –
36 | COc1nc2ccc(OC(F)(F)F)cc2cc1C(c1ccccc1)C(O)(CCN(C)C)c1cccc2ccccc12 (stereo not given) | 0.24 (≈ 0.428 µM) | –
37 | COc1cccc(C(c2cc3cc(N4CC5(COC5)C4)ccc3nc2OC)C(O)(CCN(C)C)c2cccc(OC(F)(F)F)c2)c1F (stereo not given) | 0.77 (≈ 1.17 µM) | –
38 | COc1nc2ccc(Br)cc2cc1C(c1ccccc1)C(O)(CCN(C)C)c1cccc(F)c1 (stereo not given) | 0.23 (≈ 0.439 µM) | –
39 | COc1nc2ccc(C)cc2cc1C(c1ccccc1)C(O)(CCN(C)C)c1cccc2ccccc12 (stereo not given) | 1.74 (≈ 3.55 µM) | –
40 | COc1cccc([C@@H](c2cc3cc(N4CCS(=O)(=O)CC4)ccc3nc2OC)[C@@](O)(CCN(C)C)c2cccc(F)c2)c1F | > 5 | –
41 | COc1cccc([C@@H](c2cc3cc(S(C)(=O)=O)ccc3nc2OC)[C@@](O)(CCN(C)C)c2cccc(F)c2)c1F | 2.3 (≈ 4.03 µM) | –
42 | COc1nc2ccc(/C=N/O)cc2cc1C(c1ccccc1)C(O)(CCN(C)C)c1cccc2ccccc12 (stereo not given) | 6 (≈ 11.5 µM) | 3.5
43 | COc1nc2ccc(F)cc2cc1C(c1ccccc1)C(O)(CCN(C)C)c1cccc2ccccc12 (stereo not given) | 0.94 (≈ 1.9 µM) | –
44 | COc1cccc(C(c2cc3cc(Br)ccc3nc2OC)C(O)(CCN(C)C)c2cccc(F)c2)c1OC (stereo not given) | 0.04 (≈ 0.0686 µM) | –
45 | COc1nc2ccc(C(=O)O)cc2cc1C(c1ccccc1)C(O)(CCN(C)C)c1cccc2ccccc12 (stereo not given) | > 6.7 | 10
46 | COc1cccc(C(c2cc3cc(N4CCOCC4)ccc3nc2OC)C(O)(CCN(C)C)c2cccc(OC(F)(F)F)c2)c1OC (stereo not given) | 0.68 (≈ 1.04 µM) | –
47 | C=Cc1ccc2nc(OC)c(C(c3ccccc3)C(O)(CCN(C)C)c3cccc4ccccc34)cc2c1 (stereo not given) | 1.9 (≈ 3.78 µM) | –
48 | COc1nc2ccc(NC3CCCC3)cc2cc1C(c1ccccc1)C(O)(CCN(C)C)c1cccc2ccccc12 (stereo not given) | 1.7 (≈ 3.04 µM) | –
49 | COc1nc2ccc(C#N)cc2cc1C(c1cccc(F)c1)C(O)(CCN(C)C)c1cccc(OC(F)(F)F)c1 (stereo not given) | 0.47 (≈ 0.849 µM) | –
50 | COc1cccc(C(c2cc3cc(C#N)ccc3nc2OC)C(O)(CCN(C)C)c2cccc(Cl)c2)c1F (stereo not given) | 0.13 (≈ 0.243 µM) | –

Row | Compound | MIC90 [1] [µg/mL] | IC50 [2] [µM]
51 | COc1nc2ccc(C#N)cc2cc1C(c1ccccc1)C(O)(CCN(C)C)c1cccc(F)c1 (stereo not given) | 0.69 (≈ 1.47 µM) | –
52 | C#Cc1ccc2nc(OC)c(C(c3ccccc3)C(O)(CCN(C)C)c3cccc4ccccc34)cc2c1 (stereo not given) | 0.48 (≈ 0.959 µM) | –
53 | COc1cccc(C(c2cc3cc(F)ccc3nc2OC)C(O)(CCN(C)C)c2cccc(OC(F)(F)F)c2)c1F (stereo not given) | 0.21 (≈ 0.364 µM) | –
54 | COc1nc2ccc(I)cc2cc1C(c1ccccc1)C(O)(CCN(C)C)c1cccc2ccccc12 (stereo not given) | 0.2 (≈ 0.332 µM) | –
55 | COc1cccc(C(O)(CCN(C)C)C(c2cc3cc(C#N)ccc3nc2OC)c2cccc(OC)c2F)c1 (stereo not given) | 0.09 (≈ 0.17 µM) | –
56 | COc1cccc(C(c2cc3cc(N4CC5(COC5)C4)ccc3nc2OC)C(O)(CCN(C)C)c2cccc(F)c2)c1OC (stereo not given) | 0.66 (≈ 1.1 µM) | –
57 | COc1cccc(C(c2cc3cc(C#N)ccc3nc2OC)C(O)(CCN(C)C)c2cccc(OC)c2OC)c1OC (stereo not given) | 0.34 (≈ 0.595 µM) | –
58 | COc1nc2ccc(Cl)cc2cc1C(c1cccc(F)c1)C(O)(CCN(C)C)c1cccc(OC(F)(F)F)c1 (stereo not given) | 0.09 (≈ 0.16 µM) | –
59 | COc1cccc(C(c2cc3cc(Br)ccc3nc2OC)C(O)(CCN(C)C)c2cccc(OC(F)(F)F)c2)c1OC (stereo not given) | 0.09 (≈ 0.139 µM) | –
60 | COc1cccc([C@@H](c2cc3cc(SC)ccc3nc2OC)[C@@](O)(CCN(C)C)c2cccc(F)c2)c1F | 0.13 (≈ 0.241 µM) | –
61 | COc1nc2ccc(NC3CCC3)cc2cc1[C@@H](c1ccccc1)[C@@](O)(CCN(C)C)c1cccc2ccccc12 | 0.48 (≈ 0.88 µM) | –
62 | COc1nc2ccc(N(C)S(=O)(=O)c3ccccc3)cc2cc1[C@@H](c1ccccc1)[C@@](O)(CCN(C)C)c1cccc(F)c1 | 4.1 (≈ 6.68 µM) | –
63 | COc1cccc(C(c2cc3cc(N4CCNCC4)ccc3nc2OC)C(O)(CCN(C)C)c2cccc(OC(F)(F)F)c2)c1F (stereo not given) | 0.66 (≈ 1.03 µM) | –
64 | COc1cccc(C(c2cc3cc(N4CCOCC4)ccc3nc2OC)C(O)(CCN(C)C)c2cccc(OC(F)(F)F)c2)c1F (stereo not given) | 0.14 (≈ 0.218 µM) | –
65 | CO/N=C/c1ccc2nc(OC)c([C@@H](c3ccccc3)[C@](O)(CCN(C)C)c3cccc4ccccc34)cc2c1 | 0.21 (≈ 0.394 µM) | 2.2
66 | COc1cccc(C(c2cc3cc(Br)ccc3nc2OC)C(O)(CCN(C)C)c2cccc(Cl)c2)c1F (stereo not given) | 0.07 (≈ 0.119 µM) | –
67 | COc1nc2ccc(C(F)(F)F)cc2cc1C(c1ccccc1)C(O)(CCN(C)C)c1cccc2ccccc12 (stereo not given) | 0.38 (≈ 0.698 µM) | –
68 | COc1cccc(C(c2cc3cc(Br)ccc3nc2OC)C(O)(CCN(C)C)c2cccc(OC(F)(F)F)c2)c1F (stereo not given) | 0.09 (≈ 0.141 µM) | –
69 | COc1cccc([C@H](c2cc3cc(N4CCS(=O)(=O)CC4)ccc3nc2OC)[C@@](O)(CCN(C)C)c2cccc(F)c2)c1OC | > 5 | –
70 | COc1nc2ccc(CN)cc2cc1C(c1ccccc1)C(O)(CCN(C)C)c1cccc2ccccc12 (stereo not given) | > 12 | 1.7
71 | COc1cccc(C(c2cc3cc(Cl)ccc3nc2OC)C(O)(CCN(C)C)c2cccc(OC)c2OC)c1OC (stereo not given) | 0.25 (≈ 0.43 µM) | –
72 | COc1cccc(C(c2cc3cc(Br)ccc3nc2OC)C(O)(CCN(C)C)c2cccc(C)c2)c1F (stereo not given) | 0.04 (≈ 0.0705 µM) | –
73 | COc1cccc(C(c2cc3cc(N4CC5(COC5)C4)ccc3nc2OC)[C@@](O)(CCN(C)C)c2cccc(F)c2)c1F (single isomer, unassigned) | 0.51 (≈ 0.865 µM) | –
74 | COc1nc2ccc(Br)cc2cc1[C@@H](c1ccccc1)[C@@](O)(CCN(C)C)c1cccc2ccccc12 [BEDAQUILINE] | 0.09 (≈ 0.162 µM) | –
